# Experimental data from ChEMBL document CHEMBL1157150, “Synthesis, structure and antibacterial activity of novel 1-(5-substituted-3-substituted-4,5-dihydropyrazol-1-yl)ethanone oxime ester derivatives” (Bioorg Med Chem, 2008).
# Calls of active or inactive are those of the source. No cut-off for these calls is given here.
# System: Bacillus subtilis
# Experiment: microbe, parasite or virus in culture
# Format: functional
# Conditions: ATCC 6633
row,SMILES,MIC [µg/mL]
1,C/C(=N/OC(=O)c1ccc(Cl)cc1)N1N=C(c2ccc(Cl)cc2Cl)CC1c1ccc(C(F)(F)F)cc1 (stereo not drawn),12.5
2,C/C(=N/OC(=O)c1ccccc1[N+](=O)[O-])N1N=C(c2ccc(Cl)cc2Cl)CC1c1ccccc1F (stereo not drawn),25
3,C/C(=N/OC(=O)c1ccccc1[N+](=O)[O-])N1N=C(c2ccc(Cl)cc2Cl)CC1c1ccc(C(F)(F)F)cc1 (stereo not drawn),50
4,CC1=NN(/C(C)=N\OC(=O)/C=C/c2ccccc2)C(c2ccc(OCc3ccc(F)cc3)cc2)C1 (stereo not drawn),12.5
5,CC1=NN(/C(C)=N\OC(=O)c2ccc(Cl)cc2Cl)C(c2ccc(OCc3ccc(F)cc3)cc2)C1 (stereo not drawn),12.5
6,COC1CC(c2ccccc2)=NN1/C(C)=N\OC(=O)c1ccc(Cl)cc1 (stereo not drawn),3.12
7,CCCC(=O)O/N=C(/C)N1N=C(C)CC1c1ccc(OCc2ccc(F)cc2)cc1 (stereo not drawn),50
8,CC1=NN(/C(C)=N\OC(=O)c2ccccc2F)C(c2ccc(OCc3ccc(F)cc3)cc2)C1 (stereo not drawn),25
9,C/C(=N/OC(=O)c1ccccc1F)N1N=C(c2ccc(Cl)cc2Cl)CC1c1ccccc1F (stereo not drawn),12.5
10,C/C(=N/OC(=O)c1ccc(C(F)(F)F)cc1)N1N=C(c2ccc(Cl)cc2Cl)CC1c1ccccc1F (stereo not drawn),12.5
11,CC1=NN(/C(C)=N\OC(=O)c2ccc(Cl)cc2)C(c2ccc(OCc3ccc(F)cc3)cc2)C1 (stereo not drawn),> 50
12,CC1=NN(/C(C)=N\OC(=O)c2ccccc2F)C(c2ccccc2OCc2ccc(F)cc2)C1 (stereo not drawn),50
13,C/C(=N/OC(=O)c1ccc(C(F)(F)F)cc1)N1N=C(c2ccc(Cl)cc2Cl)CC1c1ccc(C(F)(F)F)cc1 (stereo not drawn),25
14,C/C(=N/OC(=O)c1ccccc1C)N1N=C(c2ccc(Cl)cc2Cl)CC1c1ccc(C(F)(F)F)cc1 (stereo not drawn),50
15,CCC(=O)O/N=C(/C)N1N=C(C)CC1c1ccc(OCc2ccc(F)cc2)cc1 (stereo not drawn),50
16,C/C(=N/OC(=O)c1ccc(F)cc1)N1N=C(c2ccc(Cl)cc2Cl)CC1c1ccccc1F (stereo not drawn),25
17,COC1CC(c2ccccc2)=NN1/C(C)=N\OC(=O)/C=C/c1ccccc1 (stereo not drawn),1.56

# System: Pseudomonas aeruginosa
# Experiment: Antibacterial activity against Pseudomonas aeruginosa ATCC 13525
# Format: functional, organism-based
# Conditions: not given
# In short: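 Broth microdilution in MH medium with an inoculum of about 10⁵ cfu/mL. Compounds were serially diluted from a DMSO stock and incubated 24 h at 37 °C. MIC was read visually, then confirmed colorimetrically: MTT (2 mg/mL in PBS, pH 7.4) was added for 4–5 h at room temperature, the dye was extracted with isopropanol/5% 1 mol/L HCl for 12 h, and OD was read at 550 nm.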
row,SMILES,Activity
1,C/C(=N/OC(=O)c1ccc(Cl)cc1)N1N=C(c2ccc(Cl)cc2Cl)CC1c1ccc(C(F)(F)F)cc1 (stereo not drawn),Active
2,C/C(=N/OC(=O)c1ccccc1[N+](=O)[O-])N1N=C(c2ccc(Cl)cc2Cl)CC1c1ccccc1F (stereo not drawn),Active
3,C/C(=N/OC(=O)c1ccccc1[N+](=O)[O-])N1N=C(c2ccc(Cl)cc2Cl)CC1c1ccc(C(F)(F)F)cc1 (stereo not drawn),Active
4,CC1=NN(/C(C)=N\OC(=O)/C=C/c2ccccc2)C(c2ccc(OCc3ccc(F)cc3)cc2)C1 (stereo not drawn),Active
5,CC1=NN(/C(C)=N\OC(=O)c2ccc(Cl)cc2Cl)C(c2ccc(OCc3ccc(F)cc3)cc2)C1 (stereo not drawn),Active
6,CCCC(=O)O/N=C(/C)N1N=C(C)CC1c1ccc(OCc2ccc(F)cc2)cc1 (stereo not drawn),Active
7,CC1=NN(/C(C)=N\OC(=O)c2ccccc2F)C(c2ccc(OCc3ccc(F)cc3)cc2)C1 (stereo not drawn),Active
8,C/C(=N/OC(=O)c1ccccc1F)N1N=C(c2ccc(Cl)cc2Cl)CC1c1ccccc1F (stereo not drawn),Active
9,C/C(=N/OC(=O)c1ccc(C(F)(F)F)cc1)N1N=C(c2ccc(Cl)cc2Cl)CC1c1ccccc1F (stereo not drawn),Active
10,CC1=NN(/C(C)=N\OC(=O)c2ccc(Cl)cc2)C(c2ccc(OCc3ccc(F)cc3)cc2)C1 (stereo not drawn),Active
11,CC1=NN(/C(C)=N\OC(=O)c2ccccc2F)C(c2ccccc2OCc2ccc(F)cc2)C1 (stereo not drawn),Active
12,C/C(=N/OC(=O)c1ccc(C(F)(F)F)cc1)N1N=C(c2ccc(Cl)cc2Cl)CC1c1ccc(C(F)(F)F)cc1 (stereo not drawn),Active
13,C/C(=N/OC(=O)c1ccccc1C)N1N=C(c2ccc(Cl)cc2Cl)CC1c1ccc(C(F)(F)F)cc1 (stereo not drawn),Active
14,CCC(=O)O/N=C(/C)N1N=C(C)CC1c1ccc(OCc2ccc(F)cc2)cc1 (stereo not drawn),Active
15,C/C(=N/OC(=O)c1ccc(F)cc1)N1N=C(c2ccc(Cl)cc2Cl)CC1c1ccccc1F (stereo not drawn),Active

# System: Escherichia coli
# Experiment: Antibacterial activity against Escherichia coli ATCC 35218
# Format: functional
# Conditions: not given
row,SMILES,MIC [µg/mL]
1,C/C(=N/OC(=O)c1ccc(Cl)cc1)N1N=C(c2ccc(Cl)cc2Cl)CC1c1ccc(C(F)(F)F)cc1 (stereo not drawn),50
2,C/C(=N/OC(=O)c1ccccc1[N+](=O)[O-])N1N=C(c2ccc(Cl)cc2Cl)CC1c1ccccc1F (stereo not drawn),50
3,C/C(=N/OC(=O)c1ccccc1[N+](=O)[O-])N1N=C(c2ccc(Cl)cc2Cl)CC1c1ccc(C(F)(F)F)cc1 (stereo not drawn),50
4,CC1=NN(/C(C)=N\OC(=O)/C=C/c2ccccc2)C(c2ccc(OCc3ccc(F)cc3)cc2)C1 (stereo not drawn),12.5
5,CC1=NN(/C(C)=N\OC(=O)c2ccc(Cl)cc2Cl)C(c2ccc(OCc3ccc(F)cc3)cc2)C1 (stereo not drawn),12.5
6,COC1CC(c2ccccc2)=NN1/C(C)=N\OC(=O)c1ccc(Cl)cc1 (stereo not drawn),6.25
7,CCCC(=O)O/N=C(/C)N1N=C(C)CC1c1ccc(OCc2ccc(F)cc2)cc1 (stereo not drawn),> 50
8,CC1=NN(/C(C)=N\OC(=O)c2ccccc2F)C(c2ccc(OCc3ccc(F)cc3)cc2)C1 (stereo not drawn),50
9,C/C(=N/OC(=O)c1ccccc1F)N1N=C(c2ccc(Cl)cc2Cl)CC1c1ccccc1F (stereo not drawn),25
10,C/C(=N/OC(=O)c1ccc(C(F)(F)F)cc1)N1N=C(c2ccc(Cl)cc2Cl)CC1c1ccccc1F (stereo not drawn),12.5
11,CC1=NN(/C(C)=N\OC(=O)c2ccc(Cl)cc2)C(c2ccc(OCc3ccc(F)cc3)cc2)C1 (stereo not drawn),> 50
12,CC1=NN(/C(C)=N\OC(=O)c2ccccc2F)C(c2ccccc2OCc2ccc(F)cc2)C1 (stereo not drawn),50
13,C/C(=N/OC(=O)c1ccc(C(F)(F)F)cc1)N1N=C(c2ccc(Cl)cc2Cl)CC1c1ccc(C(F)(F)F)cc1 (stereo not drawn),50
14,C/C(=N/OC(=O)c1ccccc1C)N1N=C(c2ccc(Cl)cc2Cl)CC1c1ccc(C(F)(F)F)cc1 (stereo not drawn),50
15,CCC(=O)O/N=C(/C)N1N=C(C)CC1c1ccc(OCc2ccc(F)cc2)cc1 (stereo not drawn),50
16,C/C(=N/OC(=O)c1ccc(F)cc1)N1N=C(c2ccc(Cl)cc2Cl)CC1c1ccccc1F (stereo not drawn),25
17,COC1CC(c2ccccc2)=NN1/C(C)=N\OC(=O)/C=C/c1ccccc1 (stereo not drawn),6.25

# System: Pseudomonas fluorescens
# Experiment: Antibacterial activity against Pseudomonas fluorescens ATCC 13525
# Format: functional
# Conditions: not given
row,SMILES,MIC [µg/mL]
1,C/C(=N/OC(=O)c1ccc(Cl)cc1)N1N=C(c2ccc(Cl)cc2Cl)CC1c1ccc(C(F)(F)F)cc1 (stereo not drawn),50
2,C/C(=N/OC(=O)c1ccccc1[N+](=O)[O-])N1N=C(c2ccc(Cl)cc2Cl)CC1c1ccccc1F (stereo not drawn),50
3,C/C(=N/OC(=O)c1ccccc1[N+](=O)[O-])N1N=C(c2ccc(Cl)cc2Cl)CC1c1ccc(C(F)(F)F)cc1 (stereo not drawn),50
4,CC1=NN(/C(C)=N\OC(=O)/C=C/c2ccccc2)C(c2ccc(OCc3ccc(F)cc3)cc2)C1 (stereo not drawn),12.5
5,CC1=NN(/C(C)=N\OC(=O)c2ccc(Cl)cc2Cl)C(c2ccc(OCc3ccc(F)cc3)cc2)C1 (stereo not drawn),50
6,COC1CC(c2ccccc2)=NN1/C(C)=N\OC(=O)c1ccc(Cl)cc1 (stereo not drawn),6.25
7,CCCC(=O)O/N=C(/C)N1N=C(C)CC1c1ccc(OCc2ccc(F)cc2)cc1 (stereo not drawn),50
8,CC1=NN(/C(C)=N\OC(=O)c2ccccc2F)C(c2ccc(OCc3ccc(F)cc3)cc2)C1 (stereo not drawn),25
9,C/C(=N/OC(=O)c1ccccc1F)N1N=C(c2ccc(Cl)cc2Cl)CC1c1ccccc1F (stereo not drawn),6.25
10,C/C(=N/OC(=O)c1ccc(C(F)(F)F)cc1)N1N=C(c2ccc(Cl)cc2Cl)CC1c1ccccc1F (stereo not drawn),50
11,CC1=NN(/C(C)=N\OC(=O)c2ccc(Cl)cc2)C(c2ccc(OCc3ccc(F)cc3)cc2)C1 (stereo not drawn),> 50
12,CC1=NN(/C(C)=N\OC(=O)c2ccccc2F)C(c2ccccc2OCc2ccc(F)cc2)C1 (stereo not drawn),50
13,C/C(=N/OC(=O)c1ccc(C(F)(F)F)cc1)N1N=C(c2ccc(Cl)cc2Cl)CC1c1ccc(C(F)(F)F)cc1 (stereo not drawn),50
14,C/C(=N/OC(=O)c1ccccc1C)N1N=C(c2ccc(Cl)cc2Cl)CC1c1ccc(C(F)(F)F)cc1 (stereo not drawn),50
15,CCC(=O)O/N=C(/C)N1N=C(C)CC1c1ccc(OCc2ccc(F)cc2)cc1 (stereo not drawn),50
16,C/C(=N/OC(=O)c1ccc(F)cc1)N1N=C(c2ccc(Cl)cc2Cl)CC1c1ccccc1F (stereo not drawn),25
17,COC1CC(c2ccccc2)=NN1/C(C)=N\OC(=O)/C=C/c1ccccc1 (stereo not drawn),3.12

# System: Staphylococcus aureus
# Experiment: Antibacterial activity against Staphylococcus aureus ATCC 6538
# Format: functional
# Conditions: not given
row,SMILES,MIC [µg/mL]
1,C/C(=N/OC(=O)c1ccc(Cl)cc1)N1N=C(c2ccc(Cl)cc2Cl)CC1c1ccc(C(F)(F)F)cc1 (stereo not drawn),50
2,C/C(=N/OC(=O)c1ccccc1[N+](=O)[O-])N1N=C(c2ccc(Cl)cc2Cl)CC1c1ccccc1F (stereo not drawn),50
3,C/C(=N/OC(=O)c1ccccc1[N+](=O)[O-])N1N=C(c2ccc(Cl)cc2Cl)CC1c1ccc(C(F)(F)F)cc1 (stereo not drawn),50
4,CC1=NN(/C(C)=N\OC(=O)/C=C/c2ccccc2)C(c2ccc(OCc3ccc(F)cc3)cc2)C1 (stereo not drawn),12.5
5,CC1=NN(/C(C)=N\OC(=O)c2ccc(Cl)cc2Cl)C(c2ccc(OCc3ccc(F)cc3)cc2)C1 (stereo not drawn),12.5
6,COC1CC(c2ccccc2)=NN1/C(C)=N\OC(=O)c1ccc(Cl)cc1 (stereo not drawn),25
7,CCCC(=O)O/N=C(/C)N1N=C(C)CC1c1ccc(OCc2ccc(F)cc2)cc1 (stereo not drawn),> 50
8,CC1=NN(/C(C)=N\OC(=O)c2ccccc2F)C(c2ccc(OCc3ccc(F)cc3)cc2)C1 (stereo not drawn),50
9,C/C(=N/OC(=O)c1ccccc1F)N1N=C(c2ccc(Cl)cc2Cl)CC1c1ccccc1F (stereo not drawn),12.5
10,C/C(=N/OC(=O)c1ccc(C(F)(F)F)cc1)N1N=C(c2ccc(Cl)cc2Cl)CC1c1ccccc1F (stereo not drawn),12.5
11,CC1=NN(/C(C)=N\OC(=O)c2ccc(Cl)cc2)C(c2ccc(OCc3ccc(F)cc3)cc2)C1 (stereo not drawn),> 50
12,CC1=NN(/C(C)=N\OC(=O)c2ccccc2F)C(c2ccccc2OCc2ccc(F)cc2)C1 (stereo not drawn),50
13,C/C(=N/OC(=O)c1ccc(C(F)(F)F)cc1)N1N=C(c2ccc(Cl)cc2Cl)CC1c1ccc(C(F)(F)F)cc1 (stereo not drawn),50
14,C/C(=N/OC(=O)c1ccccc1C)N1N=C(c2ccc(Cl)cc2Cl)CC1c1ccc(C(F)(F)F)cc1 (stereo not drawn),50
15,CCC(=O)O/N=C(/C)N1N=C(C)CC1c1ccc(OCc2ccc(F)cc2)cc1 (stereo not drawn),50
16,C/C(=N/OC(=O)c1ccc(F)cc1)N1N=C(c2ccc(Cl)cc2Cl)CC1c1ccccc1F (stereo not drawn),12.5
17,COC1CC(c2ccccc2)=NN1/C(C)=N\OC(=O)/C=C/c1ccccc1 (stereo not drawn),12.5
